ChEMBL document CHEMBL3244388, “Synthesis and antihypertensive activity of 2-benzamido-1,2,3,4,6,7,12,12b-octahydroindolo[2,3-a]quinolizines” (J Med Chem, 1979)
Calls of active or inactive are those of the source. The calls are words filed in the database; no cut-off is given here.

Legend:
[1] = test system: Rattus norvegicus; assay: Antihypertensive activity in spontaneous hypertensive rat assessed as change in systolic blood pressure at 50 mg/kg, po […] measured 2 hrs post last dose on day 3 by tail-cuff method relative to vehicle-treated control; type: functional, Artery
Summary of the method: (§1)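 Spontaneously hypertensive rats, pre-trained for 2 weeks; animals with baseline below 175 mmHg excluded. Oral dosing at 0 h on days 1, 2 and 3, six rats per group. After warming (20 min, 40 °C), systolic pressure was read by tail-cuff with microphone, 3–5 readings averaged. Readings at 0 h on days 1 and 3 and 2 h post-dose on day 3 were compared with 0-h controls by paired t test; a drop over 15 mmHg counted as active.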

[2] = test system: Rattus norvegicus; assay: Antihypertensive activity in spontaneous hypertensive rat assessed as change in systolic blood pressure at 25 mg/kg, po administered […] measured 2 hrs post last dose on day 3 by tail-cuff method relative to vehicle-treated control; type: functional, Artery; summary of the method: as §1
[3] = test system: Rattus norvegicus; assay: Antihypertensive activity in spontaneous hypertensive rat assessed as change in systolic blood pressure at 10 mg/kg, po […] measured 2 hrs post last dose on day 3 by tail-cuff method […]; type: functional, Artery; summary of the method: as §1
[4] = test system: Rattus norvegicus; assay: Antihypertensive activity in spontaneous hypertensive rat assessed as change in systolic blood pressure at 5 mg/kg, po administered […] measured 2 hrs post last dose on day 3 by tail-cuff method relative to vehicle-treated control; type: functional, Artery; summary of the method: as §1
[5] = species: Felis catus; assay: Inhibition of cat spleen alpha-adrenergic receptor; type: tissue-based
[6] = test system: Canis familiaris; assay: Inhibition of alpha-adrenergic receptor in iv dosed dog; type: functional, organism-based; details: Canis lupus familiaris
[7] = test system: Rattus norvegicus; assay: Antihypertensive activity in spontaneous hypertensive rat assessed as change in systolic blood pressure at 15 mg/kg, po […] measured 2 hrs post last dose on day 3 by tail-cuff method relative to vehicle-treated control; type: functional, Artery; summary of the method: as §1
[8] = test system: Rattus norvegicus; assay: Toxicity in spontaneous hypertensive rat assessed as mortality at 50 mg/kg, po administered on […] measured 2 hrs post last dose on day 3; type: organism-based; set-up: dose 50 mg/kg, route oral; details: in vivo
Summary of the method: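 Genetically spontaneously hypertensive rats, each trained for 2 weeks to set baseline; animals below 175 mmHg were excluded. Groups of six were dosed orally at 0 h on days 1, 2 and 3. Systolic pressure was read by indirect tail-cuff after 20 min conditioning at 40 °C, 3–5 readings averaged, at 0 h on days 1 and 3 and 2 h post-dose on day 3.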

SMILES | Activity [1] [mmHg] | Activity [2] [mmHg] | other results
O=C(N[C@@H]1CCN2CCc3c([nH]c4ccccc34)[C@@H]2C1)c1ccc2c(c1)OCO2 | -52 |  | 
c1ccc(CCNC2CCN3CCc4c([nH]c5ccccc45)[C@@H]3C2)cc1 (stereo partly drawn) | -16 |  | 
O=C(Nc1ccccc1)N[C@@H]1CCN2CCc3c([nH]c4ccccc34)[C@@H]2C1 | -22 |  | 
c1ccc(N[C@H]2CCN3CCc4c([nH]c5ccccc45)[C@@H]3C2)cc1 |  | 5.75 | 
COc1ccc(C(=O)N(C)[C@@H]2CCN3CCc4c([nH]c5ccccc45)[C@@H]3C2)cc1 | -50 | -72 | Activity [3]: -86 mmHg; Activity [4]: -53 mmHg; inhibition [5]: Active; inhibition [6]: Active
c1ccc(CNC2CCN3CCc4c([nH]c5ccccc45)[C@@H]3C2)cc1 (stereo partly drawn) | -53 | -8 | 
O=C(NC1CCN2CCc3c([nH]c4ccccc34)[C@@H]2C1)c1ccco1 (stereo partly drawn) | 0 |  | 
O=C(N[C@@H]1CCN2CCc3c([nH]c4ccccc34)[C@@H]2C1)c1ccc(F)cc1 |  | -24 | 
COc1ccc(C(=O)N[C@@H]2CCN3CCc4c([nH]c5ccccc45)[C@@H]3C2)cc1 |  | 10 | 
CC(=O)NC1CCN2CCc3c([nH]c4ccccc34)[C@@H]2C1 (stereo partly drawn) | -20 |  | 
O=C1c2ccccc2CN1[C@@H]1CCN2CCc3c([nH]c4ccccc34)[C@@H]2C1 | 2 |  | 
CCNC1CCN2CCc3c([nH]c4ccccc34)[C@@H]2C1 (stereo partly drawn) | -4 |  | 
CN(C(=O)c1ccccc1)[C@@H]1CCN2CCc3c([nH]c4ccccc34)[C@@H]2C1 | -103 |  | Activity [3]: -41 mmHg; Activity [4]: -19 mmHg; inhibition [5]: Active; inhibition [6]: Active
CCCN(C(=O)c1ccccc1)C1CCN2CCc3c([nH]c4ccccc34)[C@@H]2C1 (stereo partly drawn) | -16 |  | 
c1ccc(NC2CCN3CCc4c([nH]c5ccccc45)[C@@H]3C2)cc1 (stereo partly drawn) |  | -25 | 
COc1cc(C(=O)N[C@@H]2CCN3CCc4c([nH]c5ccccc45)[C@@H]3C2)cc(OC)c1OC |  | -25 | 
COc1cccc(C(=O)N[C@@H]2CCN3CCc4c([nH]c5ccccc45)[C@@H]3C2)c1 | -18 |  | 
Nc1ccc(C(=O)N[C@@H]2CCN3CCc4c([nH]c5ccccc45)[C@@H]3C2)cc1 | -31 |  | 
CNC1CCN2CCc3c([nH]c4ccccc34)[C@@H]2C1 (stereo partly drawn) | -18 |  | 
O=C(N[C@H]1CCN2CCc3c([nH]c4ccccc34)[C@@H]2C1)c1ccccc1Br | 18 |  | 
CCN(C(=O)c1ccccc1)C1CCN2CCc3c([nH]c4ccccc34)[C@@H]2C1 (stereo partly drawn) | -83 | -92 | 
CCCNC1CCN2CCc3c([nH]c4ccccc34)[C@@H]2C1 (stereo partly drawn) | 27 |  | 
CN(C(=O)c1cccc(F)c1)C1CCN2CCc3c([nH]c4ccccc34)[C@@H]2C1 (stereo partly drawn) | -110 | -76 | 
Cc1ccccc1C(=O)N(C)C1CCN2CCc3c([nH]c4ccccc34)[C@@H]2C1 (stereo partly drawn) | -44 |  | 
Cc1ccc(C(=O)N[C@H]2CCN3CCc4c([nH]c5ccccc45)[C@@H]3C2)cc1 |  | -32 | 

SMILES | Activity [1] [mmHg] | Activity [2] [mmHg] | other results
O=C(N[C@@H]1CCN2CCc3c([nH]c4ccccc34)[C@@H]2C1)c1cccc(C(F)(F)F)c1 | -3 |  | 
CN(C(=O)c1cccc(Cl)c1)C1CCN2CCc3c([nH]c4ccccc34)[C@@H]2C1 (stereo partly drawn) | -79 | -54 | 
CN(C(=O)c1ccccc1Cl)C1CCN2CCc3c([nH]c4ccccc34)[C@@H]2C1 (stereo partly drawn) |  | -13 | 
O=C(Nc1ccccc1)N[C@H]1CCN2CCc3c([nH]c4ccccc34)[C@@H]2C1 |  | -6 | 
Cc1cccc(C(=O)N[C@H]2CCN3CCc4c([nH]c5ccccc45)[C@@H]3C2)c1 |  | -53 | 
NC1CCN2CCc3c([nH]c4ccccc34)[C@@H]2C1 (stereo partly drawn) |  | -9.5 | 
Cc1cccc(C(=O)N[C@@H]2CCN3CCc4c([nH]c5ccccc45)[C@@H]3C2)c1 | -49 |  | 
CN(C(=O)c1ccccc1)[C@H]1CCN2CCc3c([nH]c4ccccc34)[C@@H]2C1 |  |  | Activity [7]: -17 mmHg
CN(C#N)[C@@H]1CCN2CCc3c([nH]c4ccccc34)[C@@H]2C1 | -51 |  | Activity [8]: Toxic
CN(C(=O)c1ccc(F)cc1)C1CCN2CCc3c([nH]c4ccccc34)[C@@H]2C1 (stereo partly drawn) | -20 |  | 
CCn1c2c(c3ccccc31)CCN1CCC(N(C)C(=O)c3ccccc3)C[C@@H]21 (stereo partly drawn) | -67 | -63 | 
Cc1ccc(C(=O)N[C@@H]2CCN3CCc4c([nH]c5ccccc45)[C@@H]3C2)cc1 | -18 |  | 
CN(C(=O)c1ccc(Cl)cc1)C1CCN2CCc3c([nH]c4ccccc34)[C@@H]2C1 (stereo partly drawn) | -6 |  | 
CN(C(=O)c1cccc(C(F)(F)F)c1)C1CCN2CCc3c([nH]c4ccccc34)[C@@H]2C1 (stereo partly drawn) | -48 | -56 | inhibition [5]: Active; inhibition [6]: Active
Cl.O=C(N[C@@H]1CCN2CCc3c([nH]c4ccccc34)[C@@H]2C1)c1ccc([N+](=O)[O-])cc1 | 15 |  | 
CN(Cc1ccccc1)[C@@H]1CCN2CCc3c([nH]c4ccccc34)[C@@H]2C1 | -54 |  | 
O=C(N[C@@H]1CCN2CCc3c([nH]c4ccccc34)[C@@H]2C1)c1ccc(Cl)cc1 | -3 |  | 
CCn1c2c(c3ccccc31)CCN1CCC(NC)C[C@@H]21 (stereo partly drawn) | -30 |  | 
Cc1ccccc1C(=O)N[C@@H]1CCN2CCc3c([nH]c4ccccc34)[C@@H]2C1 | 13 |  | 
O=C(N[C@@H]1CCN2CCc3c([nH]c4ccccc34)[C@@H]2C1)c1ccccc1Cl | -26 |  | 
O=C(N[C@@H]1CCN2CCc3c([nH]c4ccccc34)[C@@H]2C1)c1ccccc1Br | -24 |  | 
O=C(N[C@@H]1CCN2CCc3c([nH]c4ccccc34)[C@@H]2C1)c1ccccc1 | 1 |  | 
O=C(c1ccccc1)N(C1CC1)C1CCN2CCc3c([nH]c4ccccc34)[C@@H]2C1 (stereo partly drawn) | -26 |  | 
Cl.O=C(NC1CCN(CCc2c[nH]c3ccccc23)CC1)c1ccccc1 [INDORAMIN HYDROCHLORIDE] | -79 |  | 
c1ccc2c3c([nH]c2c1)[C@@H]1CC(NC2CC2)CCN1CC3 (stereo partly drawn) | -25 |  | 
